Measurements taken from ChEMBL document CHEMBL3739379, “Anti-Candida activity and cytotoxicity of a large library of new N-substituted-1,3-thiazolidin-4-one derivatives” (Eur J Med Chem, 2016).
In brackets after ≈: the same amount, converted by molar mass.

Columns and labels:
Format in all cases: functional
Enterococcus faecalis = experiment: Antibacterial activity against […] faecalis after 18 to 22 hrs by broth microdilution method
In short: (§1)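 Broth microdilution per NCCLS in Mueller-Hinton II broth; isolates subcultured for purity. Compounds dissolved in DMSO, serial dilutions 256 to 0.5 µg/mL; inoculum 10^5/mL. Controls: organism without compound, medium only. Incubation 18 to 22 h at 35 °C. MIC is the lowest concentration giving complete growth inhibition, read by unaided eye.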

Proteus mirabilis = experiment: Antibacterial activity against Proteus mirabilis after 18 to 22 hrs by broth microdilution method; in short: as §1
Escherichia coli = experiment: Antibacterial activity against Escherichia coli at after 18 to 22 hrs by broth microdilution method; in short: as §1
Candida tropicalis = experiment: Antifungal activity against Candida tropicalis clinical isolate after 24 hrs by sabouraud dextrose broth based microdilution method
In short: (§2)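 Clinical isolates identified by conventional methods and subcultured for purity. Broth microdilution per NCCLS in Sabouraud dextrose broth; compounds dissolved in DMSO and serially diluted; inoculum 10^3/mL. Controls: fungi without compound, medium only. Incubated 24 h at 37 °C. MIC is the lowest concentration with complete growth inhibition by unaided eye. Values are geometric means over isolates per species.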

[1] = system: Staphylococcus haemolyticus; experiment: Antibacterial activity against Staphylococcus haemolyticus after 18 to 22 hrs by broth microdilution method; in short: as §1
Pichia kudriavzevii = experiment: Antifungal activity against Candida krusei clinical isolate after 24 hrs by sabouraud dextrose broth based microdilution method; in short: as §2
Candida parapsilosis = experiment: Antifungal activity against Candida parapsilosis clinical isolate after 24 hrs by sabouraud dextrose broth based microdilution method; conditions: Lodderomyces parapsilosis; in short: as §2
Nakaseomyces glabratus = experiment: Antifungal activity against Candida glabrata clinical isolate after 24 hrs by sabouraud dextrose broth based microdilution method; in short: as §2
Candida albicans = experiment: Antifungal activity against Candida albicans clinical isolate after 24 hrs by sabouraud dextrose broth based microdilution method; in short: as §2
Klebsiella oxytoca = experiment: Antibacterial activity against Klebsiella oxytoca after 18 to 22 hrs by broth microdilution method; in short: as §1
Staphylococcus warneri = experiment: Antibacterial activity against Staphylococcus warneri after 18 to 22 hrs by broth microdilution method; in short: as §1
Staphylococcus aureus = experiment: Antibacterial activity against Staphylococcus aureus after 18 to 22 hrs by broth microdilution method; in short: as §1
Enterobacter sp. = experiment: Antibacterial activity against Enterobacter sp. after 18 to 22 hrs by broth microdilution method; in short: as §1
[Candida] sake = Antifungal activity against Candida sake clinical isolate after 24 hrs by sabouraud dextrose broth based microdilution method; conditions: Fermentozyma sake; in short: as §2

| SMILES | MIC (Enterococcus faecalis) [µg/mL] | MIC (Proteus mirabilis) [µg/mL] | MIC (Escherichia coli) [µg/mL] | MIC (Candida tropicalis) [µg/mL] | MIC [1] [µg/mL] | MIC (Pichia kudriavzevii) [µg/mL] | MIC (Candida parapsilosis) [µg/mL] | MIC (Nakaseomyces glabratus) [µg/mL] | MIC (Candida albicans) [µg/mL] | MIC (Klebsiella oxytoca) [µg/mL] | MIC (Staphylococcus warneri) [µg/mL] | MIC (Staphylococcus aureus) [µg/mL] | MIC (Enterobacter sp.) [µg/mL] | MIC ([Candida] sake) [µg/mL] |
| --- | --- | --- | --- | --- | --- | --- | --- | --- | --- | --- | --- | --- | --- | --- |
| C/C(=N\N=C1/SCC(=O)N1Cc1ccc([N+](=O)[O-])cc1)C1CCCCC1 | > 256 | > 256 | > 256 | 32 (≈ 85.5 µM) | > 256 | 2 (≈ 5.34 µM) | 32 (≈ 85.5 µM) | 16 (≈ 42.7 µM) | 4 (≈ 10.7 µM) | > 256 | > 256 | > 256 | > 256 | 32 (≈ 85.5 µM) |
| C/C(=N\N=C1/SCC(=O)N1Cc1ccc([N+](=O)[O-])cc1)c1cccs1 | > 256 | > 256 | > 256 | 4 (≈ 10.7 µM) | > 256 | 2 (≈ 5.34 µM) | 2 (≈ 5.34 µM) | 2 (≈ 5.34 µM) | 8 (≈ 21.4 µM) | > 256 | > 256 | > 256 | > 256 | 8 (≈ 21.4 µM) |
| CCC/C(C)=N/N=C1\SCC(=O)N1Cc1ccc([N+](=O)[O-])cc1 | > 256 | > 256 | > 256 | 64 (≈ 191 µM) | > 256 | 16 (≈ 47.8 µM) | 16 (≈ 47.8 µM) | 2 (≈ 5.98 µM) | 2 (≈ 5.98 µM) | > 256 | > 256 | > 256 | > 256 | 8 (≈ 23.9 µM) |
| CCCCC/C(C)=N/N=C1\SCC(=O)N1CN1C(=O)c2ccccc2C1=O | > 256 | > 256 | > 256 | 128 (≈ 331 µM) | > 256 | 2 (≈ 5.17 µM) | 2 (≈ 5.17 µM) | 8 (≈ 20.7 µM) | 4 (≈ 10.3 µM) | > 256 | > 256 | > 256 | > 256 | 2 (≈ 5.17 µM) |
| CCCCCC/C(C)=N/N=C1\SCC(=O)N1Cc1ccc([N+](=O)[O-])cc1 | > 256 | > 256 | > 256 | 128 (≈ 340 µM) | > 256 | 128 (≈ 340 µM) | 256 (≈ 680 µM) | 2 (≈ 5.31 µM) | 4 (≈ 10.6 µM) | > 256 | > 256 | > 256 | > 256 | 256 (≈ 680 µM) |
| CC(C)=N/N=C1\SCC(=O)N1Cc1cccc2ccccc12 | > 256 | > 256 | > 256 | 2 (≈ 6.42 µM) | > 256 | 2 (≈ 6.42 µM) | 2 (≈ 6.42 µM) | 4 (≈ 12.8 µM) | 4 (≈ 12.8 µM) | > 256 | > 256 | > 256 | > 256 | 2 (≈ 6.42 µM) |
| CC1CCC(=N/N=C2\SCC(=O)N2CN2C(=O)c3ccccc3C2=O)CC1 (centres undefined) | > 256 | > 256 | > 256 | 8 (≈ 20.8 µM) | > 256 | 8 (≈ 20.8 µM) | 8 (≈ 20.8 µM) | 32 (≈ 83.2 µM) | 2 (≈ 5.2 µM) | > 256 | > 256 | > 256 | > 256 | 4 (≈ 10.4 µM) |
| CC/C(C)=N/N=C1\SCC(=O)N1Cc1cccc2ccccc12 | > 256 | > 256 | > 256 | 128 (≈ 393 µM) | > 256 | 2 (≈ 6.15 µM) | 2 (≈ 6.15 µM) | 2 (≈ 6.15 µM) | 2 (≈ 6.15 µM) | > 256 | > 256 | > 256 | > 256 | 2 (≈ 6.15 µM) |
| C/C(=N\N=C1/SCC(=O)N1CN1C(=O)c2ccccc2C1=O)C1CCCCC1 | > 256 | > 256 | > 256 | 256 (≈ 642 µM) | > 256 | 16 (≈ 40.2 µM) | 16 (≈ 40.2 µM) | 16 (≈ 40.2 µM) | 256 (≈ 642 µM) | > 256 | > 256 | > 256 | > 256 | 16 (≈ 40.2 µM) |
| C=CCC/C(C)=N/N=C1\SCC(=O)N1Cc1ccc([N+](=O)[O-])cc1 | > 256 | > 256 | > 256 | 8 (≈ 23.1 µM) | > 256 | 32 (≈ 92.4 µM) | 32 (≈ 92.4 µM) | 8 (≈ 23.1 µM) | 4 (≈ 11.5 µM) | > 256 | > 256 | > 256 | > 256 | 8 (≈ 23.1 µM) |
| CC1CCCC/C1=N\N=C1/SCC(=O)N1Cc1cccc2ccccc12 (centres undefined) | > 256 | > 256 | > 256 | 4 (≈ 10.9 µM) | > 256 | 16 (≈ 43.8 µM) | 16 (≈ 43.8 µM) | 8 (≈ 21.9 µM) | 4 (≈ 10.9 µM) | > 256 | > 256 | > 256 | > 256 | 2 (≈ 5.47 µM) |
| C/C(=N\N=C1/SCC(=O)N1CN1C(=O)c2ccccc2C1=O)c1ccco1 | > 256 | > 256 | > 256 | 128 (≈ 335 µM) | > 256 | 256 (≈ 669 µM) | 256 (≈ 669 µM) | 16 (≈ 41.8 µM) | 256 (≈ 669 µM) | > 256 | > 256 | > 256 | > 256 | 256 (≈ 669 µM) |
| C/C(=N\N=C1/SCC(=O)N1CN1C(=O)c2ccccc2C1=O)c1ccccn1 | > 256 | > 256 | > 256 | 2 (≈ 5.08 µM) | > 256 | 32 (≈ 81.3 µM) | 4 (≈ 10.2 µM) | 32 (≈ 81.3 µM) | 2 (≈ 5.08 µM) | > 256 | > 256 | > 256 | > 256 | 4 (≈ 10.2 µM) |
| O=C1CS/C(=N\N=C2CCCCC2)N1Cc1cccc2ccccc12 | > 256 | > 256 | > 256 | 8 (≈ 22.8 µM) | > 256 | 16 (≈ 45.5 µM) | 8 (≈ 22.8 µM) | 32 (≈ 91 µM) | 2 (≈ 5.69 µM) | > 256 | > 256 | > 256 | > 256 | 32 (≈ 91 µM) |
| O=C1c2ccccc2C(=O)N1CN1C(=O)CS/C1=N\N=C1CCCCCC1 | > 256 | > 256 | > 256 | 32 (≈ 83.2 µM) | > 256 | 16 (≈ 41.6 µM) | 4 (≈ 10.4 µM) | 16 (≈ 41.6 µM) | 4 (≈ 10.4 µM) | > 256 | > 256 | > 256 | > 256 | 16 (≈ 41.6 µM) |
| O=C1c2ccccc2C(=O)N1CN1C(=O)CS/C1=N\N=C\c1cccnc1 | > 256 | > 256 | > 256 | 16 (≈ 42.2 µM) | > 256 | 8 (≈ 21.1 µM) | 16 (≈ 42.2 µM) | 8 (≈ 21.1 µM) | 256 (≈ 675 µM) | > 256 | > 256 | > 256 | > 256 | 32 (≈ 84.3 µM) |
| O=C1c2ccccc2C(=O)N1CN1C(=O)CS/C1=N\N=C1CCCCCCC1 | > 256 | > 256 | > 256 | 8 (≈ 20.1 µM) | > 256 | 4 (≈ 10 µM) | 4 (≈ 10 µM) | 32 (≈ 80.3 µM) | 4 (≈ 10 µM) | > 256 | > 256 | > 256 | > 256 | 4 (≈ 10 µM) |
| CC1CCC/C1=N\N=C1/SCC(=O)N1Cc1ccc([N+](=O)[O-])cc1 (centres undefined) | > 256 | > 256 | > 256 | 2 (≈ 5.77 µM) | > 256 | 2 (≈ 5.77 µM) | 8 (≈ 23.1 µM) | 16 (≈ 46.2 µM) | 4 (≈ 11.5 µM) | > 256 | > 256 | > 256 | > 256 | 2 (≈ 5.77 µM) |
| C/C(=N\N=C1/SCC(=O)N1Cc1ccc([N+](=O)[O-])cc1)c1ccco1 | > 256 | > 256 | > 256 | 16 (≈ 44.6 µM) | > 256 | 4 (≈ 11.2 µM) | 8 (≈ 22.3 µM) | 32 (≈ 89.3 µM) | 32 (≈ 89.3 µM) | > 256 | > 256 | > 256 | > 256 | 8 (≈ 22.3 µM) |
| C=CCC/C(C)=N/N=C1\SCC(=O)N1Cc1cccc2ccccc12 | > 256 | > 256 | > 256 | 8 (≈ 22.8 µM) | > 256 | 2 (≈ 5.69 µM) | 2 (≈ 5.69 µM) | 2 (≈ 5.69 µM) | 2 (≈ 5.69 µM) | > 256 | > 256 | > 256 | > 256 | 2 (≈ 5.69 µM) |
| CCC/C(C)=N/N=C1\SCC(=O)N1CN1C(=O)c2ccccc2C1=O | > 256 | > 256 | > 256 | 4 (≈ 11.2 µM) | > 256 | 2 (≈ 5.58 µM) | 2 (≈ 5.58 µM) | 2 (≈ 5.58 µM) | 2 (≈ 5.58 µM) | > 256 | > 256 | > 256 | > 256 | 4 (≈ 11.2 µM) |
